F508del corr – correctors of CFTR F508del function in bronchial epithelial cells | CFBE cells, YFP halide quenching; stimulated with forskolin plus potentiator P3; % fluorescence drop versus neutral controls | activity (quench increase), % at 7.58 µM | hit rate 0.36% among 350,000 | AID 720511;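 active means mean added fluorescence quench of at least 8% versus neutral control, with both replicates also reaching 8%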;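 further: cells transiently co-express mutant CFTR-F508del with the halide-sensitive YFP; corrector assay measuring rescue of mutant channel to the surface after 24 h compound exposure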
S100A4 MyoIIA – blocks human S100A4 binding to myosin IIA peptide; P26447; S100A4/TAMRA-MyoIIA peptide fluorescence polarization; inhibition, % at 10.7 µM; hit rate 0.14% among 360,000; AID 652163;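 active means mean inhibition of at least 70% across replicates, with every replicate also reaching that level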
Target sequence (P26447 whole entry, looked up): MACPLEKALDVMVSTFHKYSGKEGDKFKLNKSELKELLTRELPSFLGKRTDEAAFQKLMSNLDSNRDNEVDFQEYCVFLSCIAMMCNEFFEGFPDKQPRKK
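Material: S100A4 monomer protein / Buffer or medium: 50 mM HEPES pH 7.2, 10 mM CaCl2, 100 mM KCl / Times: 5 min incubation before reading / Benchmarks: neutral control DMSO, positive control TFP / Reagent: labelled myosin peptide probe, 5 nM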
FGF22 binding – FGF22 (human) thermal shift binding; recombinant FGF22 thermal shift, SYPRO orange fluorescence; percent of sucrose octasulfate shift, DMSO zero; activity (Tm shift, normalised), % at 9.99 µM; hit rate 1.5% among 340,000; Q9HCT0;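 active means mean Tm shift, scaled 0 neutral to 100 positive control, at about 1.3% or above, every replicate too, limit read from the data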
Target sequence (Q9HCT0 whole entry, looked up): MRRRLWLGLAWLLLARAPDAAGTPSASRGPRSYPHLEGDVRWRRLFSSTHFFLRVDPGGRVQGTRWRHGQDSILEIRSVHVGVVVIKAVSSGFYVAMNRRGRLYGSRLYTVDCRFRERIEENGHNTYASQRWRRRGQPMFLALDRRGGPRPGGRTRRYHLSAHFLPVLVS
dFosB act – mouse delta FosB homodimer activation. purified delta FosB, TAMRA-CDK5 oligo fluorescence polarization; percent of positive-control signal above neutral wells. hit rate 0.99% among 340,000. activation, % at 25 µM. P13346;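 active means mean activation above about 17%, with every replicate also reaching it, limit read from the data, passing the limit was not always enough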
A number is an active result; . = inactive; / = no result given. Hits are enriched below; roughly 2.2% of the tested compounds scored in any of these assays.

SMILES	F508del corr	S100A4 MyoIIA	FGF22 binding	dFosB act
COC(=O)[C@@H](NS(=O)(=O)c1cc(Br)ccc1Br)C(C)C	.	.	.	/
CC(C)(C)c1ccccc1OCCCCCn1ccnc1	.	.	43.9	.
C[C@@H]1CN([C@@H](C)CO)S(=O)(=O)c2ccc(C#CC3CC3)cc2O[C@@H]1CN(C)CC1CC1	.	.	.	/
C[C@@H]1CCCCO[C@@H](CN(C)C(=O)CCCN(C)C)[C@H](C)CN([C@@H](C)CO)C(=O)c2cc(NS(=O)(=O)c3cccs3)ccc2O1	.	.	1.3	/
O=c1ccc(-c2nc3ccccc3n2Cc2ccccc2Cl)c[nH]1	.	.	43.4	.
CCOC(=O)/C=C1\SCC(=O)N1CC(=O)NCc1ccc(OC)c(OC)c1	.	.	43	.
OCCC1CN(Cc2nc(-c3ccccc3)cs2)CCN1Cc1ccc(F)cc1 (configuration not stated)	.	.	43	.
C[C@@H]1CN([C@@H](C)CO)C(=O)c2cc(C#Cc3cccc(F)c3)cnc2O[C@H]1CN(C)C(=O)C1CCC1	.	.	.	/
Cc1ccc(C(=O)N/C(=C\c2ccc3c(c2)OCO3)C(=O)Nc2ccc(C(=O)O)cc2)cc1	.	.	43.0	.
CN1CCN(C(=O)C[C@H]2C[C@@H]3c4cc(NC(=O)Cc5ccncc5)ccc4O[C@@H]3[C@H](CO)O2)CC1	.	.	.	/
CCC1C(c2ccccc2)N(C)C(c2ccccc2)CC1(O)c1ccccc1 (configuration not stated)	.	.	44	.
C[C@@H]1CCCCO[C@@H](CN(C)Cc2ccc3c(c2)OCO3)[C@@H](C)CN([C@@H](C)CO)C(=O)c2cc(N(C)C)ccc2O1	.	/	/	/
CN1c2ccc(C#Cc3cccnc3)cc2[C@@H]2[C@@H](CCN2S(=O)(=O)c2ccccc2F)[C@@H]1CO	.	119.7	.	/
O=S(=O)(N[C@@H]1CC[C@@H](CCn2cc(-c3cccnc3)nn2)O[C@H]1CO)c1ccc(Cl)cc1	.	.	.	/
C[C@H](CO)N1C[C@H](C)[C@H](CN(C)S(=O)(=O)c2cccs2)OCCCC[C@H](C)Oc2ccc(NS(=O)(=O)c3ccc(Cl)cc3)cc2C1=O	.	.	1.2	/
COC(CNC(=O)[C@H](CSCc1ccccc1)N1Cc2ccccc2C1=O)OC	.	.	/	.
CCC(=O)c1ccc(OCC(=O)N2CCCC2)c(OC)c1	.	.	44.1	.
COc1ccc(NS(=O)(=O)c2cc(NC(=O)CCNC(=O)c3ccco3)ccc2OC)cc1	.	.	.	.
Clc1ccc2c(N/N=C/c3cccc(Br)c3)ccnc2c1	/	.	.	52
COc1cc(C(=O)Nc2ccncc2)c([N+](=O)[O-])cc1OC	.	.	.	.
CCC(=O)Nc1ccc2c(c1)C(=O)N(C)C[C@H](OC)[C@H](C)CN(C(=O)c1ccc(F)cc1)[C@@H](C)CO2	.	.	.	/
Cn1cc(CC(=O)NCc2ccc(F)cc2)c2ccccc21	.	.	.	.
Cc1ccc(OCC(=O)Nc2ccncc2)c(C)c1	.	.	.	.
C[C@@H]1CN([C@@H](C)CO)S(=O)(=O)c2ccc(-c3ccc(F)cc3)cc2O[C@H]1CN(C)Cc1cccc(F)c1	.	/	/	/
CC1CCCC(NC(=O)COC(=O)c2cc3ccccc3oc2=O)C1C (configuration not stated)	.	.	.	.
SMILES	F508del corr	S100A4 MyoIIA	FGF22 binding	dFosB act
CO[C@H]1CN(C)C(=O)c2ccc(NC(=O)c3cc(C)on3)cc2OC[C@H](C)N(C)C[C@@H]1C	.	.	/	/
CC(C)NC(=O)N(C)C[C@H]1Oc2ccc(NC(=O)Nc3ccc(F)cc3)cc2CC(=O)N([C@@H](C)CO)C[C@H]1C	.	.	.	/
Cc1ccc(SCC(=O)NCC2CCCO2)cc1 (configuration not stated)	.	.	43	.
C[C@H]1CN([C@@H](C)CO)S(=O)(=O)c2ccc(C3=CCCC3)cc2O[C@H]1CN(C)CC1CC1	.	.	.	/
O=C1NN(c2ccc(Br)cc2)C(=O)/C1=C\c1ccc(O)cc1O	.	.	.	.
COc1cc2c(c3ccccc13)CCCC2=O	.	.	43	.
NC(=O)c1ccsc1NC(=O)c1ccc(N2CCCC2=O)cc1	.	.	43.5	.
C/C(=N\Nc1nc2ccccc2[nH]1)c1ccc2c(c1)OCCO2	.	.	.	.
CNC(=S)NCCc1ccc(OC)cc1	.	.	43	.
COc1cccc(CC2(CO)CCCN(S(=O)(=O)N(C)C)C2)c1 (configuration not stated)	.	.	.	.
Nc1ccc(Cl)cc1C(=O)c1ccc[nH]1	.	.	44.1	/
CCCNC(=O)Nc1ccc2c(c1)C(=O)N(C)[C@@H]1CC[C@@H](CC(=O)NCC3CCCCC3)O[C@H]1CO2	.	.	.	/
C[C@H]1CN([C@@H](C)CO)C(=O)c2cc(Br)cnc2O[C@H]1CN(C)C(=O)Nc1ccccc1	.	.	.	/
O=S(=O)(Nc1cc(Sc2ncn[nH]2)c(O)c2ccccc12)c1ccccc1	.	.	42.9	.
CC(C)N1CCc2c(sc(NC(=O)c3cc4cc([N+](=O)[O-])ccc4s3)c2C(N)=O)C1	.	.	.	48.2
CCOc1cc(CNCC(C)C)cc(Cl)c1OCc1ccccc1	.	.	43.8	.
CCN(CC)S(=O)(=O)c1ccc(NC(=O)C2CC(=O)N(c3ccc4c(c3)OCCO4)C2)cc1 (configuration not stated)	14.8	.	.	.
O=C(CCN1CCCCC1)NCC[C@H]1CC[C@@H](NC(=O)C2CCC2)[C@@H](CO)O1	.	.	.	/
CN1CCN(C(=O)C[C@H]2CC[C@@H]3[C@@H](COc4ccc(NC(=O)c5cscn5)cc4C(=O)N3C)O2)CC1	.	.	.	/
Cc1ccc(C(=O)CC(=O)c2ccccc2)cc1	.	.	.	.
C[C@H]1CCCCO[C@H](CN(C)C(=O)Nc2ccc(C(F)(F)F)cc2)[C@@H](C)CN([C@@H](C)CO)C(=O)c2cc(NC(=O)Nc3ccc(F)cc3)ccc2O1	8.0	.	.	/
COc1ccc(NC(=O)c2nnn(CC(=O)Nc3ccc4c(c3)OCO4)c2N)cc1OC	.	.	.	.
Nc1nc(SCc2ccc(Br)cc2)[nH]c(=O)c1-c1ccccc1	/	.	43.1	.
COC(=O)c1ccccc1NC(=O)Nc1cccc(C)n1	.	.	43	.
C[C@@H]1CN([C@@H](C)CO)C(=O)c2cc(NS(=O)(=O)c3ccc(Cl)cc3)ccc2O[C@@H]1CN(C)S(=O)(=O)c1cn(C)cn1	.	.	.	/
O=C(C[C@@H]1C[C@@H]2c3cc(NS(=O)(=O)c4ccc(F)cc4)ccc3O[C@@H]2[C@H](CO)O1)N1CCOCC1	.	.	/	/
Cc1ccc(C)n1-c1ccc(C(=O)NCc2ccncc2)cc1	.	.	44.0	.

Screening data: PubChem, Broad Institute
